ChEMBL document CHEMBL3352186, “Modification and biological evaluation of thiazole derivatives as novel inhibitors of metastatic cancer cell migration and invasion” (J Med Chem, 2014)
Active and inactive are the calls of the source. No cut-off for these calls is given here.

Columns and labels:
MDA-MB-231 [1] = assay: Antimigratory activity in human MDA-MB-231 cells after 24 hrs using transwell system by light microscopy; assay type: functional, cell-based; settings: MDA-MB-231, 24 h
Outline: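 Transwell chambers: 2.5×10^4 cells in serum-free, phenol red-free medium in the upper chamber, with DMEM + 5% FBS below as chemoattractant. Compounds at 10^-8, 10^-7, 10^-6 and 10^-5 M, with 0.1% DMSO vehicle, for 24 h. Membranes were scrubbed, formalin-fixed, methanol-permeabilized and stained with 0.1% crystal violet. Migrated cells were counted by light microscopy per 100× field as % of vehicle. IC50 is the concentration giving 50% migration inhibition.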

MDA-MB-231 [2] = assay: Cytotoxicity against human MDA-MB-231 cells assessed as survival at 1 uM after 5 days; assay type: functional; settings: MDA-MB-231, 120 h, read-out: Survival
HeLa (Homo sapiens) = assay: Induction of disorganization of actin filaments in human HeLa cells assessed as decrease in F-actin staining intensity near cell membrane at 10^-6 M by phalloidin staining
MDA-MB-231 [3] = assay: Antiinvasive activity in human MDA-MB-231 cells at 10 uM after 24 hrs by matrigel assay; assay type: functional; settings: MDA-MB-231, 24 h
Outline: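 Cells serum-starved 24 h, trypsinized and resuspended in medium with DMSO or compound; 2.5×10^4 cells/well seeded on Matrigel-coated inserts. Bottom well held 10% FBS medium with DMSO or 10 μM compound. After 24 h, non-invaded cells were scrubbed off and invaded cells fixed (4% formaldehyde, 10 min, RT), stained with 0.04% crystal violet and counted at 100× in five random fields. Result is % invasion relative to DMSO.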

Chorioallantoic membrane = assay: Antiangiogenic activity in chicken egg embryo assessed as inhibition of bFGF/VEGF-induced angiogenesis in chorioallantoic membrane after 3 days; assay type: functional; settings: Gallus gallus
Outline: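 Fertilized chick embryos were incubated at 37.5 °C for 3 days, removed from the shell, and kept 7 further days. Each compound was added to a collagen plug containing bFGF (10 ng/plug) plus VEGF (30 ng/plug) and placed on the CAM of 10-day embryos for 3 days. PBS was the negative control. Plugs were imaged and scored masked on a 0–3 angiogenesis scale, reported as mean ± SEM, and analysed by one-way ANOVA with Dunnett's test.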

MDA-MB-231 [4] = assay: Antimigratory activity in human MDA-MB-231 cells over-expressed with fascin assessed as inhibition of cell migration at 10 uM after 24 hrs by Transwell assay

Row | Compound | IC50 (MDA-MB-231 [1]) [nM] | viability at 1 µM (MDA-MB-231 [2]) [%] | Activity (HeLa (Homo sapiens)) | inhibition at 10 µM (MDA-MB-231 [3]) [%] | inhibition (Chorioallantoic membrane) | inhibition (MDA-MB-231 [4])
1 | COc1cc(-c2csc(N(C)C(=O)c3cccc(OC)c3OC)n2)cc(OC)c1OC | 108 | 118 |  |  |  | 
2 | COc1cc(-c2csc(NC(=O)c3ccc(Cl)cc3)n2)cc(OC)c1OC | > 25000 | 85.6 |  |  |  | 
3 | Cn1c(-c2cc(C(F)(F)F)cc(C(F)(F)F)c2)cs/c1=N\C(=O)c1ccccc1 | 96.1 | 79.8 |  |  |  | 
4 | Cc1s/c(=N\C(=O)c2ccccc2)n(C)c1-c1ccccc1 | 197 | 68.4 |  |  |  | 
5 | O=C(Nc1nc(-c2ccc(Br)cc2)cs1)c1ccccc1 | 9500 | 82.2 |  |  |  | 
6 | COc1cccc(C(=O)/N=c2\scc(-c3cc(OC)c(OC)c(OC)c3)n2C)c1 | > 50000 | 104 |  |  |  | 
7 | O=C(Nc1nc(-c2ccccc2Cl)cs1)c1ccccc1 | 15000 | 102 |  |  |  | 
8 | Cc1ccc(-c2cnc(N(C)C(=O)c3ccccc3)s2)cc1 | 1090 | 59.3 |  |  |  | 
9 | Cc1ccc(-c2cn(C)/c(=N/C(=O)c3ccccc3)s2)cc1 | > 25000 | 113 |  |  |  | 
10 | COc1ccccc1C(=O)N(C)c1nc(-c2cc(OC)c(OC)c(OC)c2)cs1 | > 25000 | 109 |  |  |  | 
11 | O=C(Nc1nc(-c2cc(C(F)(F)F)cc(C(F)(F)F)c2)cs1)c1ccccc1 | 336 | 85.8 |  |  |  | 
12 | COc1cc(C(=O)N(C)c2nc(-c3cc(OC)c(OC)c(OC)c3)cs2)cc(OC)c1OC | 470 | 115 |  |  |  | 
13 | COc1cc(-c2csc(NC(=O)c3cccc(OC)c3OC)n2)cc(OC)c1OC | 15000 | 90.1 |  |  |  | 
14 | COc1ccc(C(=O)N(C)c2nc(-c3cc(OC)c(OC)c(OC)c3)cs2)cc1 | 312 | 100 |  |  |  | 
15 | C#CCn1c(-c2ccccc2)cs/c1=N\C(=O)c1ccccc1 | 2780 | 63 |  |  |  | 
16 | COc1ccc(C(=O)/N=c2\scc(-c3cc(OC)c(OC)c(OC)c3)n2C)cc1 | 8040 | 106 |  |  |  | 
17 | COc1cc(-c2csc(NC(=O)c3ccccc3)n2)cc(OC)c1OC | > 50000 | 95 |  |  |  | 
18 | CCn1c(-c2ccccc2)cs/c1=N\C(=O)c1ccccc1 | 51.5 | 68.5 |  |  |  | 
19 | CCCn1c(-c2ccc(C)cc2C)cs/c1=N\C(=O)c1ccccc1 | 292 | 85 |  |  |  | 
20 | CN(C(=O)c1ccccc1)c1nc(-c2ccccc2Cl)cs1 | 41.6 | 88.9 |  |  |  | 
21 | CCCCn1c(-c2ccc(C)cc2C)cs/c1=N\C(=O)c1ccccc1 | 196 | 70.4 |  |  |  | 
22 | C=CCn1c(-c2ccccc2)cs/c1=N\C(=O)c1ccccc1 | 1200 | 64.8 |  |  |  | 

Row | Compound | IC50 (MDA-MB-231 [1]) [nM] | viability at 1 µM (MDA-MB-231 [2]) [%] | Activity (HeLa (Homo sapiens)) | inhibition at 10 µM (MDA-MB-231 [3]) [%] | inhibition (Chorioallantoic membrane) | inhibition (MDA-MB-231 [4])
23 | CCCN(C(=O)c1ccccc1)c1nc(-c2ccccc2)cs1 | 77 | 116 | Active | > 50 |  | 
24 | Cc1csc(NC(=O)c2ccccc2)n1 | 12000 | 103 |  |  |  | 
25 | Cn1c(-c2ccc(Br)cc2)cs/c1=N\C(=O)c1ccccc1 | 125 | 59.3 |  |  |  | 
26 | Cc1s/c(=N\C(=O)c2ccccc2)n(C)c1-c1ccc(F)cc1 | 847 | 83.8 |  |  |  | 
27 | CN(C(=O)c1ccccc1)c1nc(-c2ccc(Br)cc2)cs1 | 317 | 65.4 |  |  |  | 
28 | CN(C(=O)c1ccccc1)c1nc(-c2cccc(Br)c2)cs1 | 437 | 104 |  |  |  | 
29 | C=CCn1c(-c2ccc(C)cc2C)cs/c1=N\C(=O)c1ccccc1 | 456 | 115 |  |  |  | 
30 | COc1ccc(C(=O)Nc2nc(-c3cc(OC)c(OC)c(OC)c3)cs2)c(OC)c1 | > 50000 | 93.8 |  |  |  | 
31 | COc1ccc(C(=O)Nc2nc(-c3cc(OC)c(OC)c(OC)c3)cs2)cc1OC | > 25000 | 87.3 |  |  |  | 
32 | Cc1sc(N(C)C(=O)c2ccccc2)nc1-c1ccc(F)cc1 | 1620 | 108 |  |  |  | 
33 | Cc1sc(NC(=O)c2ccccc2)nc1-c1ccccc1 | > 25000 | 99 |  |  |  | 
34 | CCCCCCCCCCCCn1c(-c2ccc(C)cc2C)cs/c1=N\C(=O)c1ccccc1 | 24 | 110 | Active | > 50 | Active | 
35 | COc1cc(-c2csc(N(C)C(=O)c3ccccc3)n2)cc(OC)c1OC | 10000 | 96.4 |  |  |  | 
36 | COc1cccc(C(=O)N(C)c2nc(-c3cc(OC)c(OC)c(OC)c3)cs2)c1 | 646 | 88.9 |  |  |  | 
37 | COc1ccccc1C(=O)Nc1nc(-c2cc(OC)c(OC)c(OC)c2)cs1 | 8500 | 104 |  |  |  | 
38 | C#CCN(C(=O)c1ccccc1)c1nc(-c2ccc(C)cc2C)cs1 | 321 | 106 |  |  |  | 
39 | Cn1c(-c2cccc(Br)c2)cs/c1=N\C(=O)c1ccccc1 | 302 | 94.4 |  |  |  | 
40 | Cn1c(-c2ccccc2Cl)cs/c1=N\C(=O)c1ccccc1 | 268 | 72.2 |  |  |  | 
41 | Cc1sc(NC(=O)c2ccccc2)nc1-c1ccc(F)cc1 | 9100 | 53.7 |  |  |  | 
42 | C#CCn1c(-c2ccc(C)cc2C)cs/c1=N\C(=O)c1ccccc1 | 3890 | 70.2 |  |  |  | 
43 | Cc1ccc(-c2cs/c(=N\S(=O)(=O)c3ccccc3)n2C)c(C)c1 | 1460 | 92.4 |  |  |  | 
44 | Cc1cs/c(=N\C(=O)c2ccccc2)n1C | 15000 | 103 |  |  |  | 

Row | Compound | IC50 (MDA-MB-231 [1]) [nM] | viability at 1 µM (MDA-MB-231 [2]) [%] | Activity (HeLa (Homo sapiens)) | inhibition at 10 µM (MDA-MB-231 [3]) [%] | inhibition (Chorioallantoic membrane) | inhibition (MDA-MB-231 [4])
45 | CCn1c(-c2ccc(C)cc2C)cs/c1=N\C(=O)c1ccccc1 | 1950 | 142 |  | > 50 |  | 
46 | Cc1ccc(-c2cnc(NC(=O)c3ccccc3)s2)cc1 | 308 | 55.6 |  |  |  | 
47 | COc1ccc(C(=O)Nc2nc(-c3cc(OC)c(OC)c(OC)c3)cs2)cc1 | > 25000 | 93.8 |  |  |  | 
48 | COc1cccc(C(=O)Nc2nc(-c3cc(OC)c(OC)c(OC)c3)cs2)c1 | 14000 | 92.6 |  |  |  | 
49 | CCCn1c(-c2ccccc2)cs/c1=N\C(=O)c1ccccc1 | 657 | 100 |  |  |  | 
50 | Cc1ccc(-c2csc(N(C)S(=O)(=O)c3ccccc3)n2)c(C)c1 | > 25000 | 117 |  |  |  | 
51 | COc1cc(C(=O)/N=c2\scc(-c3cc(OC)c(OC)c(OC)c3)n2C)cc(OC)c1OC | 1960 | 81.5 |  |  |  | 
52 | O=C(Nc1nc(-c2cccc(Cl)c2)cs1)c1ccccc1 | 123 | 71.4 |  |  |  | 
53 | COc1cc(C(=O)Nc2nc(-c3cc(OC)c(OC)c(OC)c3)cs2)cc(OC)c1OC | 1030 | 77.6 |  |  |  | 
54 | O=C(Nc1nc(-c2cccc(Br)c2)cs1)c1ccccc1 | 10000 | 78 |  |  |  | 
55 | Cc1ccc(-c2cs/c(=N\C(=O)c3ccccc3)n2C)c(C)c1 | 218 | 101 |  | > 50 |  | 
56 | Cn1c(C2CC2)cs/c1=N\C(=O)c1ccccc1 | 104 | 90.7 |  |  |  | 
57 | COc1cc(-c2cs/c(=N\C(=O)c3ccc(Cl)cc3)n2C)cc(OC)c1OC | 758 | 77.6 |  |  |  | 
58 | CCN(C(=O)c1ccccc1)c1nc(-c2ccccc2)cs1 | 533 | 129 |  |  |  | 
59 | COc1ccc(C(=O)N(C)c2nc(-c3cc(OC)c(OC)c(OC)c3)cs2)cc1OC | > 25000 | 102 |  |  |  | 
60 | COc1cc(-c2cs/c(=N\C(=O)c3ccccc3)n2C)cc(OC)c1OC | 1070 | 88.4 |  |  |  | 
61 | Cn1c(-c2cccc(Cl)c2)cs/c1=N\C(=O)c1ccccc1 | 367 | 35.2 |  |  |  | 
62 | COc1ccc(C(=O)N(C)c2nc(-c3cc(OC)c(OC)c(OC)c3)cs2)c(OC)c1 | 5040 | 119 |  |  |  | 
63 | CCCCCCn1c(-c2ccc(C)cc2C)cs/c1=N\C(=O)c1ccccc1 | 45 | 90 | Active | > 50 | Active | inactive
64 | Cc1ccc(-c2csc(NS(=O)(=O)c3ccccc3)n2)c(C)c1 | 11000 | 137 |  |  |  | 
